Laboratory results: ChEMBL document CHEMBL1137737, “Synthesis, antimicrobial and cytotoxic activities of 1,3,4-oxadiazoles, 1,3,4-thiadiazoles and 1,2,4-triazoles” (Eur J Med Chem, 2009)
Values after ≈ are worked out from the molar mass of the structure shown.

Key:
Assay type in all cases: functional
Klebsiella pneumoniae [1] = experiment: Antibacterial activity against Klebsiella pneumoniae NCIM 2957 at 100 ug/disk after 24 hrs by agar disc-diffusion method; conditions: NCIM 2957, 24 h, read-out: DIZ
Summary of the method: (§1)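 Sterile 6 mm filter-paper discs are soaked in compound solution in DMSO and placed on nutrient agar plates already inoculated with each organism. Plates are incubated at 37 °C. The diameter of the growth-inhibition zone is read after 24 h for bacteria and after 48 h for fungi.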

Aspergillus niger [2] = experiment: Antifungal activity against Aspergillus niger NCIM 596 after 48 hrs by microdilution susceptibility method; conditions: NCIM 596, 48 h
Summary of the method: (§2)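 This is a microdilution susceptibility test. Organism suspensions are inoculated into wells holding the dilution series, then incubated at 36 °C for 24 h (bacteria) or 48 h (fungi). MIC is the lowest concentration giving no turbidity, i.e. complete inhibition of visible growth.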

Aspergillus niger [3] = experiment: Antifungal activity against Aspergillus niger NCIM 596 at 200 ug/disk after 48 hrs by agar disc-diffusion method; conditions: NCIM 596, 48 h, read-out: DIZ; summary of the method: as §1
Fusarium solani [4] = experiment: Antifungal activity against Fusarium solani NCIM 1330 at 100 ug/disk after 48 hrs by agar disc-diffusion method; conditions: NCIM 1330, 48 h, read-out: DIZ; summary of the method: as §1
Curvularia lunata [5] = experiment: Antifungal activity against Curvularia lunata NCIM 716 at 200 ug/disk after 48 hrs by agar disc-diffusion method; conditions: NCIM 716, 48 h, read-out: DIZ; summary of the method: as §1
Curvularia lunata [6] = experiment: Antifungal activity against Curvularia lunata NCIM 716 at 100 ug/disk after 48 hrs by agar disc-diffusion method; conditions: NCIM 716, 48 h, read-out: DIZ; summary of the method: as §1
Klebsiella pneumoniae [7] = experiment: Antibacterial activity against Klebsiella pneumoniae NCIM 2957 after 24 hrs by microdilution susceptibility method; conditions: NCIM 2957, 24 h; summary of the method: as §2
Staphylococcus aureus [8] = experiment: Antibacterial activity against Staphylococcus aureus NCIM 5021 at 200 ug/disk after 24 hrs by agar disc-diffusion method; conditions: NCIM 5021, 24 h, read-out: DIZ; summary of the method: as §1
Staphylococcus aureus [9] = experiment: Antibacterial activity against Staphylococcus aureus NCIM 5021 after 24 hrs by microdilution susceptibility method; conditions: NCIM 5021, 24 h; summary of the method: as §2
Bacillus subtilis [10] = experiment: Antibacterial activity against Bacillus subtilis NCIM 2063 at 100 ug/disk after 24 hrs by agar disc-diffusion method; conditions: NCIM 2063, 24 h, read-out: DIZ; summary of the method: as §1
Bacillus subtilis [11] = experiment: Antibacterial activity against Bacillus subtilis NCIM 2063 at 200 ug/disk after 24 hrs by agar disc-diffusion method; conditions: NCIM 2063, 24 h, read-out: DIZ; summary of the method: as §1
Fusarium solani [12] = experiment: Antifungal activity against Fusarium solani NCIM 1330 at 200 ug/disk after 48 hrs by agar disc-diffusion method; conditions: NCIM 1330, 48 h, read-out: DIZ; summary of the method: as §1
Curvularia lunata [13] = experiment: Antifungal activity against Curvularia lunata NCIM 716 after 48 hrs by microdilution susceptibility method; conditions: NCIM 716, 48 h; summary of the method: as §2
Proteus vulgaris [14] = experiment: Antibacterial activity against Proteus vulgaris NCIM 2027 at 200 ug/disk after 24 hrs by agar disc-diffusion method; conditions: NCIM 2027, 24 h, read-out: DIZ; summary of the method: as §1
Fusarium solani [15] = experiment: Antifungal activity against Fusarium solani NCIM 1330 after 48 hrs by microdilution susceptibility method; conditions: NCIM 1330, 48 h; summary of the method: as §2
Proteus vulgaris [16] = experiment: Antibacterial activity against Proteus vulgaris NCIM 2027 after 24 hrs by microdilution susceptibility method; conditions: NCIM 2027, 24 h; summary of the method: as §2
Aspergillus niger [17] = experiment: Antifungal activity against Aspergillus niger NCIM 596 at 100 ug/disk after 48 hrs by agar disc-diffusion method; conditions: NCIM 596, 48 h, read-out: DIZ; summary of the method: as §1
Klebsiella pneumoniae [18] = experiment: Antibacterial activity against Klebsiella pneumoniae NCIM 2957 at 200 ug/disk after 24 hrs by agar disc-diffusion method; conditions: NCIM 2957, 24 h, read-out: DIZ; summary of the method: as §1
Bacillus subtilis [19] = experiment: Antibacterial activity against Bacillus subtilis NCIM 2063 after 24 hrs by microdilution susceptibility method; conditions: NCIM 2063, 24 h; summary of the method: as §2
Staphylococcus aureus [20] = experiment: Antibacterial activity against Staphylococcus aureus NCIM 5021 at 100 ug/disk after 24 hrs by agar disc-diffusion method; conditions: NCIM 5021, 24 h, read-out: DIZ; summary of the method: as §1
Proteus vulgaris [21] = experiment: Antibacterial activity against Proteus vulgaris NCIM 2027 at 100 ug/disk after 24 hrs by agar disc-diffusion method; conditions: NCIM 2027, 24 h, read-out: DIZ; summary of the method: as §1

MIC (Aspergillus niger [2]) [µg/mL]	MIC (Klebsiella pneumoniae [7]) [µg/mL]	MIC (Staphylococcus aureus [9]) [µg/mL]	MIC (Curvularia lunata [13]) [µg/mL]	MIC (Fusarium solani [15]) [µg/mL]	MIC (Proteus vulgaris [16]) [µg/mL]	MIC (Bacillus subtilis [19]) [µg/mL]	SMILES	zone of inhibition at 100 µg/disc (Klebsiella pneumoniae [1]) [mm]	zone of inhibition at 200 µg/disc (Aspergillus niger [3]) [mm]	zone of inhibition at 100 µg/disc (Fusarium solani [4]) [mm]	zone of inhibition at 200 µg/disc (Curvularia lunata [5]) [mm]	zone of inhibition at 100 µg/disc (Curvularia lunata [6]) [mm]	zone of inhibition at 200 µg/disc (Staphylococcus aureus [8]) [mm]	zone of inhibition at 100 µg/disc (Bacillus subtilis [10]) [mm]	zone of inhibition at 200 µg/disc (Bacillus subtilis [11]) [mm]	zone of inhibition at 200 µg/disc (Fusarium solani [12]) [mm]	zone of inhibition at 200 µg/disc (Proteus vulgaris [14]) [mm]	zone of inhibition at 200 µg/disc (Klebsiella pneumoniae [18]) [mm]	zone of inhibition at 100 µg/disc (Staphylococcus aureus [20]) [mm]	zone of inhibition at 100 µg/disc (Proteus vulgaris [21]) [mm]	also measured
400 (≈ 1040 µM)	400 (≈ 1040 µM)	400 (≈ 1040 µM)	200 (≈ 522 µM)	200 (≈ 522 µM)	400 (≈ 1040 µM)	400 (≈ 1040 µM)	Nn1c(CS(=O)(=O)c2ccc(Cl)cc2)nnc1-c1ccccc1Cl	18	24	24	25	23	23	16	18	27	20	20	19	19	zone of inhibition at 100 µg/disc (Aspergillus niger [17]): 20 mm
200 (≈ 605 µM)	200 (≈ 605 µM)	200 (≈ 605 µM)	200 (≈ 605 µM)	200 (≈ 605 µM)	400 (≈ 1210 µM)	200 (≈ 605 µM)	O=S(=O)(Cc1ccccc1)Cc1nnc(-c2ccccc2)s1	17	19	18	23	21	29	22	25	20	24	22	24	16	zone of inhibition at 100 µg/disc (Aspergillus niger [17]): 16 mm
200 (≈ 548 µM)	200 (≈ 548 µM)	100 (≈ 274 µM)	200 (≈ 548 µM)	200 (≈ 548 µM)	200 (≈ 548 µM)	200 (≈ 548 µM)	O=S(=O)(Cc1ccccc1)Cc1nnc(-c2ccccc2Cl)s1	19	19	20	21	19	29	25	28	23	22	23	26	18	zone of inhibition at 100 µg/disc (Aspergillus niger [17]): 16 mm
200 (≈ 548 µM)	200 (≈ 548 µM)	100 (≈ 274 µM)	200 (≈ 548 µM)	200 (≈ 548 µM)	200 (≈ 548 µM)	200 (≈ 548 µM)	O=S(=O)(Cc1ccc(Cl)cc1)Cc1nnc(-c2ccccc2)s1	19	20	24	25	23	30	24	28	27	22	23	28	17	zone of inhibition at 100 µg/disc (Aspergillus niger [17]): 17 mm
200 (≈ 573 µM)	–	400 (≈ 1150 µM)	200 (≈ 573 µM)	200 (≈ 573 µM)	400 (≈ 1150 µM)	400 (≈ 1150 µM)	Nn1c(CS(=O)(=O)c2ccc(Cl)cc2)nnc1-c1ccccc1	17	22	21	25	22	23	17	20	24	21	19	19	18	zone of inhibition at 100 µg/disc (Aspergillus niger [17]): 19 mm
200 (≈ 551 µM)	200 (≈ 551 µM)	100 (≈ 276 µM)	200 (≈ 551 µM)	100 (≈ 276 µM)	200 (≈ 551 µM)	100 (≈ 276 µM)	Nn1c(CS(=O)(=O)Cc2ccc(Cl)cc2)nnc1-c1ccccc1	27	20	24	27	24	31	28	33	26	29	29	27	26	zone of inhibition at 100 µg/disc (Aspergillus niger [17]): 18 mm
400 (≈ 1220 µM)	200 (≈ 609 µM)	400 (≈ 1220 µM)	200 (≈ 609 µM)	200 (≈ 609 µM)	200 (≈ 609 µM)	400 (≈ 1220 µM)	Nn1c(CS(=O)(=O)Cc2ccccc2)nnc1-c1ccccc1	18	21	19	24	22	24	23	26	21	22	22	22	17	zone of inhibition at 100 µg/disc (Aspergillus niger [17]): 17 mm
100 (≈ 276 µM)	200 (≈ 551 µM)	100 (≈ 276 µM)	100 (≈ 276 µM)	100 (≈ 276 µM)	200 (≈ 551 µM)	200 (≈ 551 µM)	Nn1c(CS(=O)(=O)Cc2ccccc2)nnc1-c1ccccc1Cl	24	21	21	20	18	32	30	34	23	29	28	29	26	zone of inhibition at 100 µg/disc (Aspergillus niger [17]): 17 mm
100 (≈ 250 µM)	100 (≈ 250 µM)	50 (≈ 125 µM)	100 (≈ 250 µM)	100 (≈ 250 µM)	200 (≈ 501 µM)	100 (≈ 250 µM)	O=S(=O)(Cc1ccc(Cl)cc1)Cc1nnc(-c2ccccc2Cl)s1	20	23	28	27	25	33	27	31	31	23	24	29	20	zone of inhibition at 100 µg/disc (Aspergillus niger [17]): 20 mm
200 (≈ 519 µM)	400 (≈ 1040 µM)	200 (≈ 519 µM)	200 (≈ 519 µM)	200 (≈ 519 µM)	400 (≈ 1040 µM)	200 (≈ 519 µM)	O=S(=O)(Cc1nnc(-c2ccccc2Cl)s1)c1ccc(Cl)cc1	16	21	20	22	19	23	19	23	24	21	19	21	19	zone of inhibition at 100 µg/disc (Aspergillus niger [17]): 17 mm

SMILES	MIC (Aspergillus niger [2]) [µg/mL]	MIC (Klebsiella pneumoniae [7]) [µg/mL]	MIC (Staphylococcus aureus [9]) [µg/mL]	MIC (Curvularia lunata [13]) [µg/mL]	MIC (Fusarium solani [15]) [µg/mL]	MIC (Proteus vulgaris [16]) [µg/mL]	MIC (Bacillus subtilis [19]) [µg/mL]	zone of inhibition at 100 µg/disc (Klebsiella pneumoniae [1]) [mm]	zone of inhibition at 200 µg/disc (Aspergillus niger [3]) [mm]	zone of inhibition at 100 µg/disc (Fusarium solani [4]) [mm]	zone of inhibition at 200 µg/disc (Curvularia lunata [5]) [mm]	zone of inhibition at 100 µg/disc (Curvularia lunata [6]) [mm]	zone of inhibition at 200 µg/disc (Staphylococcus aureus [8]) [mm]	zone of inhibition at 100 µg/disc (Bacillus subtilis [10]) [mm]	zone of inhibition at 200 µg/disc (Bacillus subtilis [11]) [mm]	zone of inhibition at 200 µg/disc (Fusarium solani [12]) [mm]	zone of inhibition at 200 µg/disc (Proteus vulgaris [14]) [mm]	zone of inhibition at 200 µg/disc (Klebsiella pneumoniae [18]) [mm]	zone of inhibition at 100 µg/disc (Staphylococcus aureus [20]) [mm]	zone of inhibition at 100 µg/disc (Proteus vulgaris [21]) [mm]	also measured
O=C(N[C@H](CO)[C@H](O)c1ccc([N+](=O)[O-])cc1)C(Cl)Cl [CHLORAMPHENICOL]	–	6.25 (≈ 19.3 µM)	6.25 (≈ 19.3 µM)	–	–	12.5 (≈ 38.7 µM)	6.25 (≈ 19.3 µM)	37	–	–	–	–	41	38	44	–	45	42	35	42	–
